Experimental data from ChEMBL document CHEMBL1287802, “Convergent synthesis of fluorescence-labeled probes of Annonaceous acetogenins and visualization of their cell distribution” (Bioorg Med Chem, 2010).
Calls of active or inactive are those of the source. The calls are words filed in the database; no cut-off is given here.

Assays:
[1] = biological target: ABC-type oligopeptide transporter ABCB9 (Homo sapiens) (UniProt Q9NP78); assay: Effect on human GFP-tagged TAPL-mediated cellular uptake expressed in CHO-K1 cells assessed as localization to endoplasmic reticulum at 10 uM after 5 hrs using ER-Tracker red staining by confocal laser scanning microscopic analysis; assay type: cell-based
Chain of ABC-type oligopeptide transporter ABCB9 (Homo sapiens) (Q9NP78 whole entry): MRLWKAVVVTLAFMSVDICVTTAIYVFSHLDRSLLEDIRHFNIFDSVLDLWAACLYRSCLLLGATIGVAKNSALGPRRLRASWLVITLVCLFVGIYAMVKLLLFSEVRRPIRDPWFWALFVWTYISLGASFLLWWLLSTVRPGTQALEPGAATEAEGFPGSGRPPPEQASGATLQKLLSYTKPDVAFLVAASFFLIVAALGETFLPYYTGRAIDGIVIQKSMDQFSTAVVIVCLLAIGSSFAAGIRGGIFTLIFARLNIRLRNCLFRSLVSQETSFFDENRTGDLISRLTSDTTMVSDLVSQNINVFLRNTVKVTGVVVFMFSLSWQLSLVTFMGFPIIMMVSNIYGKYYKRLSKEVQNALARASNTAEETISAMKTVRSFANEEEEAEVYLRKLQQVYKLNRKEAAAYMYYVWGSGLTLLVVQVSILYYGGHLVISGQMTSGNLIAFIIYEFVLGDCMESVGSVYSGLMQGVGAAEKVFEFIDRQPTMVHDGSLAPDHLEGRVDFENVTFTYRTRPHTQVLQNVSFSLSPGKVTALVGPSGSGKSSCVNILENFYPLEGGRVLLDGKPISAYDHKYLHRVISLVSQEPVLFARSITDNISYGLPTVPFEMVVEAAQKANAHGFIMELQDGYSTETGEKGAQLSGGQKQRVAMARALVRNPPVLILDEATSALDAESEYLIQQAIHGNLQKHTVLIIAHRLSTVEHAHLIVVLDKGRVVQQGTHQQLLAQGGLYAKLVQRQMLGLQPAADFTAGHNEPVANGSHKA
Procedure, shortened: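 CHO-K1 cells were cultured two days at 37 °C in Ham's F12 with 7% fetal calf serum. They were loaded with 10 µM dansyl probe in medium for 5 h, washed five times, then stained with ER-Tracker Red. Live confocal imaging used 405 nm excitation for dansyl and 559 nm for the tracker, with overlap of signals assessed. Samples were run in duplicate.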

[2] = Cytotoxicity against CHOK1 cells at 10 uM after 24 hrs; assay type: cell-based, Cricetulus griseus; conditions: chinese hamster, cho-k1, 24 h
Procedure, shortened: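 CHO-K1 cells were grown two days at 37 °C in Ham's F12 with 7% fetal calf serum in glass-bottomed dishes. They were exposed to 10 µM probe for 5 h, washed, and imaged. Dishes were then incubated a further 24 h. Toxicity was judged by microscopic inspection for desquamated or suspended cells.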

[3] = Growth inhibition of human HBC4 cells after 48 hrs by sulforhodamine B assay; assay type: functional; conditions: HBC4, 48 h
Procedure, shortened: (§1)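 Tested in the JFCR39 panel of 39 human cancer cell lines. Cells were exposed to compound for 48 h, and growth was measured as the change in total cellular protein by sulforhodamine B colorimetry. GI50 (molar concentration for 50% growth inhibition) was calculated by a previously reported method. Fingerprints were plotted as log differences of each line's GI50 from the panel mean.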

[4] = Growth inhibition of human BSY1 cells after 48 hrs by sulforhodamine B assay; assay type: functional; conditions: BSY-1, 48 h; procedure, shortened: as §1
[5] = Growth inhibition of human HBC5 cells after 48 hrs by sulforhodamine B assay; assay type: functional; conditions: HBC5, 48 h; procedure, shortened: as §1
[6] = test system: MCF7; assay: Growth inhibition of human MCF7 cells after 48 hrs by sulforhodamine B assay; assay type: functional; conditions: MCF7, 48 h; procedure, shortened: as §1
[7] = Growth inhibition of human MDA-MB-23 cells after 48 hrs by sulforhodamine B assay; assay type: functional; conditions: MDA-MB-23, 48 h, read-out: pGI50 (converted); procedure, shortened: as §1
[8] = test system: U-251; assay: Growth inhibition of human U251 cells after 48 hrs by sulforhodamine B assay; assay type: functional; conditions: U-251, 48 h; procedure, shortened: as §1
[9] = test system: SF-268; assay: Growth inhibition of human SF268 cells after 48 hrs by sulforhodamine B assay; assay type: functional; conditions: SF-268, 48 h; procedure, shortened: as §1
[10] = test system: SF-295; assay: Growth inhibition of human SF295 cells after 48 hrs by sulforhodamine B assay; assay type: functional; conditions: SF-295, 48 h; procedure, shortened: as §1
[11] = test system: SF-539; assay: Growth inhibition of human SF539 cells after 48 hrs by sulforhodamine B assay; assay type: functional; conditions: SF-539, 48 h; procedure, shortened: as §1
[12] = test system: SNB-75; assay: Growth inhibition of human SNB75 cells after 48 hrs by sulforhodamine B assay; assay type: functional; conditions: SNB-75, 48 h; procedure, shortened: as §1
[13] = test system: SNB-78; assay: Growth inhibition of human SNB78 cells after 48 hrs by sulforhodamine B assay; assay type: functional; conditions: SNB-78, 48 h; procedure, shortened: as §1
[14] = test system: HCC 2998; assay: Growth inhibition of human HCC2998 cells after 48 hrs by sulforhodamine B assay; assay type: functional; conditions: HCC 2998, 48 h, read-out: pGI50 (converted); procedure, shortened: as §1
[15] = test system: KM12; assay: Growth inhibition of human KM12 cells after 48 hrs by sulforhodamine B assay; assay type: functional; conditions: KM12, 48 h; procedure, shortened: as §1
[16] = test system: HT-29; assay: Growth inhibition of human HT-29 cells after 48 hrs by sulforhodamine B assay; assay type: functional; conditions: HT-29, 48 h; procedure, shortened: as §1
[17] = test system: NCI-H23; assay: Growth inhibition of human NCI-H23 cells after 48 hrs by sulforhodamine B assay; assay type: functional; conditions: NCI-H23, 48 h; procedure, shortened: as §1
[18] = test system: NCI-H226; assay: Growth inhibition of human NCI-H226 cells after 48 hrs by sulforhodamine B assay; assay type: functional; conditions: NCI-H226, 48 h; procedure, shortened: as §1
[19] = test system: NCI-H522; assay: Growth inhibition of human NCI-H522 cells after 48 hrs by sulforhodamine B assay; assay type: functional; conditions: NCI-H522, 48 h; procedure, shortened: as §1
[20] = test system: NCI-H460; assay: Growth inhibition of human NCI-H460 cells after 48 hrs by sulforhodamine B assay; assay type: functional; conditions: NCI-H460, 48 h; procedure, shortened: as §1
[21] = test system: A549; assay: Growth inhibition of human A549 cells after 48 hrs by sulforhodamine B assay; assay type: functional; conditions: A549, 48 h; procedure, shortened: as §1
[22] = test system: DMS-273; assay: Growth inhibition of human DMS273 cells after 48 hrs by sulforhodamine B assay; assay type: functional; conditions: DMS-273, 48 h; procedure, shortened: as §1
[23] = test system: DMS-114; assay: Growth inhibition of human DMS114 cells after 48 hrs by sulforhodamine B assay; assay type: functional; conditions: DMS-114, 48 h; procedure, shortened: as §1
[24] = test system: LOX IMVI; assay: Growth inhibition of human LOXIMVI cells after 48 hrs by sulforhodamine B assay; assay type: functional; procedure, shortened: as §1
[25] = test system: OVCAR-3; assay: Growth inhibition of human OVCAR-3 cells after 48 hrs by sulforhodamine B assay; assay type: functional; conditions: OVCAR-3, 48 h; procedure, shortened: as §1
[26] = test system: OVCAR-4; assay: Growth inhibition of human OVCAR4 cells after 48 hrs by sulforhodamine B assay; assay type: functional; conditions: OVCAR-4, 48 h; procedure, shortened: as §1
[27] = test system: OVCAR-5; assay: Growth inhibition of human OVCAR5 cells after 48 hrs by sulforhodamine B assay; assay type: functional; conditions: OVCAR-5, 48 h; procedure, shortened: as §1
[28] = test system: OVCAR-8; assay: Growth inhibition of human OVCAR8 cells after 48 hrs by sulforhodamine B assay; assay type: functional; conditions: OVCAR-8, 48 h; procedure, shortened: as §1
[29] = test system: SK-OV-3; assay: Growth inhibition of human SKOV3 cells after 48 hrs by sulforhodamine B assay; assay type: functional; conditions: SK-OV-3, 48 h; procedure, shortened: as §1
[30] = Growth inhibition of human RXF631L cells after 48 hrs by sulforhodamine B assay; assay type: functional; conditions: RXF 631, 48 h; procedure, shortened: as §1
[31] = test system: ACHN; assay: Growth inhibition of human ACHN cells after 48 hrs by sulforhodamine B assay; assay type: functional; procedure, shortened: as §1
[32] = test system: St-4; assay: Growth inhibition of human St-4 cells after 48 hrs by sulforhodamine B assay; assay type: functional; conditions: St-4, 48 h; procedure, shortened: as §1
[33] = Growth inhibition of human MKN1 cells after 48 hrs by sulforhodamine B assay; assay type: functional; conditions: MKN-1, 48 h; procedure, shortened: as §1
[34] = test system: MKN-7; assay: Growth inhibition of human MKN7 cells after 48 hrs by sulforhodamine B assay; assay type: functional; conditions: MKN-7, 48 h; procedure, shortened: as §1
[35] = test system: MKN-28; assay: Growth inhibition of human MKN28 cells after 48 hrs by sulforhodamine B assay; assay type: functional; conditions: MKN-28, 48 h; procedure, shortened: as §1
[36] = test system: MKN-45; assay: Growth inhibition of human MKN45 cells after 48 hrs by sulforhodamine B assay; assay type: functional; conditions: MKN-45, 48 h; procedure, shortened: as §1
[37] = test system: MKN-74; assay: Growth inhibition of human MKN74 cells after 48 hrs by sulforhodamine B assay; assay type: functional; conditions: MKN-74, 48 h; procedure, shortened: as §1
[38] = test system: DU-145; assay: Growth inhibition of human DU145 cells after 48 hrs by sulforhodamine B assay; assay type: functional; conditions: DU-145, 48 h, read-out: pGI50 (converted); procedure, shortened: as §1
[39] = test system: PC-3; assay: Growth inhibition of human PC3 cells after 48 hrs by sulforhodamine B assay; assay type: functional; conditions: PC-3, 48 h; procedure, shortened: as §1
[40] = test system: HCT-15; assay: Growth inhibition of human HCT15 cells after 48 hrs by sulforhodamine B assay; assay type: functional; conditions: HCT-15, 48 h; procedure, shortened: as §1
[41] = test system: HCT-116; assay: Growth inhibition of human HCT116 cells after 48 hrs by sulforhodamine B assay; assay type: functional; conditions: HCT-116, 48 h; procedure, shortened: as §1
[42] = biological target: ABC-type oligopeptide transporter ABCB9 (Homo sapiens) (UniProt Q9NP78); assay: Effect on human GFP-tagged TAPL-mediated cellular uptake expressed in CHO-K1 cells assessed as localization to lysosome at 10 uM after 5 hrs by confocal laser scanning microscopic analysis

**Q.** What does the source list for `C[C@H]1C=C(CCCCCCCCCCCC[C@@H](O)[C@H]2CC[C@H]([C@H](O)CCCCCCCCCNS(=O)(=O)c3cccc4c(N(C)C)cccc34)O2)C(=O)O1`?
**A.** Activity [1]: Active; Activity [2]: Non-toxic; GI50 [3]: > 100 µM; GI50 [4]: > 100 µM; GI50 [5]: > 100 µM; GI50 [6]: 6.03 µM; GI50 [7]: > 100 µM; GI50 [8]: > 100 µM; GI50 [9]: > 100 µM; GI50 [10]: 0.513 µM; GI50 [11]: > 100 µM; GI50 [12]: > 100 µM; GI50 [13]: > 100 µM; GI50 [14]: > 100 µM; GI50 [15]: > 100 µM; GI50 [16]: > 100 µM; GI50 [17]: 3.47 µM; GI50 [18]: 29.5 µM; GI50 [19]: 4.9 µM; GI50 [20]: > 100 µM; GI50 [21]: > 100 µM; GI50 [22]: > 100 µM; GI50 [23]: 0.0234 µM; GI50 [24]: > 100 µM; GI50 [25]: > 100 µM; GI50 [26]: > 100 µM; GI50 [27]: > 100 µM; GI50 [28]: > 100 µM; GI50 [29]: > 100 µM; GI50 [30]: > 100 µM; GI50 [31]: > 100 µM; GI50 [32]: > 100 µM; GI50 [33]: > 100 µM; GI50 [34]: 0.0398 µM; GI50 [35]: 0.0692 µM; GI50 [36]: > 100 µM; GI50 [37]: 1.55 µM; GI50 [38]: > 100 µM; GI50 [39]: 81.3 µM; GI50 [40]: > 100 µM; GI50 [41]: 8.91 µM; Activity [42]: inactive
